KCNQ1 act = potentiators or activators of human KCNQ1 potassium channel. 0.35% of 310,000 active. B-score at 10 µM. CHO-K1 KCNQ1, thallium flux FluxOR fluorescence; active compounds read high. P51787;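 active = fluorescence ratio B-score, a plate-corrected score, at least three library SD, with initial intensity B-score within 5 SD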
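Medium – assay buffer, equal DMSO in all wells · Material – CHO-K1 cell line with stable KCNQ1 potassium channel expression · Signal – kinetic FluxOR thallium fluorescence, 10-s 1-Hz baseline, 110-s post-stimulus read · Compound – single concentration per compound, DMSO matched to controls · Schedule – 37 °C overnight plating, 90-min dark dye load, 20-min compound pretreatment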
KCNK9 inh = inhibitors of human KCNK9 two-pore domain potassium channel | Q9NPC2 | HEK293 KCNK9, FluxOR thallium flux fluorescence; active compounds read low | B-score at 10 µM | 1.2% of 310,000 active | AID 488922;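 active = ratio B-score over 3 SD below the library mean, with starting fluorescence within 5 SD of its mean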;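 also: negative B-score means less thallium flux so channel inhibition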
hERG protect = compounds protecting human hERG from proarrhythmic drug block | Q12809 | CHO-hERG, FluxOR thallium flux, dofetilide IC70 present | activation (rescue from dofetilide block), less the hit threshold, % at 10 µM | 0.51% of 310,000 active | AID 1511;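 active = activation above the mean of controls blocked by dofetilide plus 5 SD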;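 also: thallium influx through hERG after potassium depolarization seen as dye fluorescence rise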
KCNQ1 block = human KCNQ1 channel inhibition; P51787; 1.3% of 310,000 active; AID 2642; B-score at 10 µM; CHO-K1 KCNQ1, FluxOR thallium flux fluorescence; active compounds read high;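 active = compounds whose thallium flux B-score, printed positive for inhibition, exceeds three library SD while starting fluorescence stays within three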;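 also: channel opened by potassium depolarization with thallium stimulus after 20 min compound exposure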
KCNK3 inh = human KCNK3 channel inhibition, primary screen; O14649; CHO-KCNK3 thallium flux, FluxOR fluorescence; active compounds read low; B-score at 10 µM; 0.84% of 340,000 active;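 active = B-score under library mean minus 4 SD, starting fluorescence ratio at most library mean plus 5 SD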;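 also: more negative B-score means stronger inhibition of thallium flux through KCNK3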
KCNQ1 inh valid = human KCNQ1 channel inhibition, validation assay. 93% of 1,600 active. shares compounds with KCNQ1 block. KCNQ1 cell line, FluxOR thallium flux fluorescence. AID 588353. inhibition, % at 10 µM;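 active = primary screen active, with duplicate mean exceeding buffer control mean plus 3 SD of buffer wells, cut at about 28% in these data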;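 also: 0% = buffer control ratio and 100% = XE991 inhibitor control ratio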
CHO Tl flux = counter-screen for KCNQ1 inhibitors: effect in parental CHO cells. shares compounds with KCNQ1 block. parental CHO-K1, FluxOR thallium flux fluorescence ratio; active compounds read low; zero means no signal rise above baseline. fluorescence ratio (Tl flux) at 10 µM. 21% of 1,600 active. AID 588366;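 active = mean of duplicate thallium-flux fluorescence ratios in parental host cells more than 5 SD below the buffer control mean, cut at about 0.38 in these data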;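 also: ratio is peak minus minimum fluorescence divided by baseline fluorescence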
KCNQ1 APC inh = confirmation of human KCNQ1 potassium channel inhibitors by electrophysiology. shares compounds with KCNQ1 block. calls only at 10 µM. KCNQ1-CHO cells, automated patch clamp current. 20% of 490 active;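 active = KCNQ1 current drop exceeding 3 SD of negative control wells, seen in both duplicate runs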;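 also: steady state current during a 2 s step from -80 to +40 mV; negative values mean current inhibition and positive values mean potentiation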
KCNQ2 inh = selectivity of KCNQ1 inhibitors: inhibition of rat KCNQ2 channel; shares compounds with KCNQ1 block; KCNQ2 cells, FluxOR thallium flux fluorescence; inhibition, % at 10 µM; 71% of 1,600 active; AID 651746;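 active = mean percent inhibition of the KCNQ2 thallium signal more than 5 SD above the buffer-only control wells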;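 also: KCNQ2 expressed in CHO cells; 0% = buffer control wells and 100% = XE-991 inhibitor control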
KCNQ1-KCNE1 inh = KCNQ1 inhibitor that also blocks human KCNQ1/KCNE1 channel; KCNQ1/KCNE1 cells, FluxOR thallium flux fluorescence; 77% of 1,600 active; shares compounds with KCNQ1 block; inhibition, % at 10 µM;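 active = mean percent inhibition of duplicate wells above the buffer-only control mean plus 3 SD of those controls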;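 also: 0% = buffer only wells and 100% = XE-991 inhibitor control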
* hit, by the source's call; i = inactive; / = no result given; + = active, no number. Most compounds without a hit are left out; they make up all but 3.1% or so of the library.

SMILES	KCNQ1 act	KCNK9 inh	hERG protect	KCNQ1 block	KCNK3 inh	KCNQ1 inh valid	CHO Tl flux	KCNQ2 inh	KCNQ1-KCNE1 inh	others
CN(c1ccccc1)S(=O)(=O)c1ccc(C(=O)N2CCc3ccccc3C2)cc1	i	i	-3	i	i	/	/	/	/
COc1cc(-c2nc3c4ccccc4nc(=S)n3[nH]2)cc(OC)c1OC	i	i	-8	i	i	/	/	/	/
CCOC(=O)c1cc(NC(=O)Nc2nccs2)c(C)nc1C	i	i	-4	i	i	/	/	/	/
CCOc1cc2c3c(c1)C1(Nc4ccccc4S1)C(=O)N3C(C)(C)CC2C (stereo not given)	i	i	-11	8*	i	96*	0.48	i	77%*	KCNQ1 APC inh=i
CCOP(=O)(Nc1cccc2oc(=O)c3ccccc3c12)OCC	/	/	/	/	i	/	/	/	/
COc1ccc2c(c1OC)C(=O)N1C2SC(C)(C)[C@H]1C(=O)NCC(C)C (stereo not given in full)	i	i	-6	i	i	/	/	/	/
O=C(Nc1cc(S(=O)(=O)N2CCCCC2)ccc1O)c1ccccc1NS(=O)(=O)c1ccc(F)c(F)c1	i	i	-17	i	i	/	/	/	/
CCS(=O)(=O)c1ncc(Cl)c(C(=O)Nc2ccccc2OC)n1	i	i	-10	11*	i	73*	0.38	63%*	66%*
Cc1cc(OCc2cc(C(=O)N3CCC(Oc4cccnc4)CC3)no2)cc(C)c1Cl	i	i	-14	13*	i	148*	0.37*	124%*	+
CCOc1ccc(NC(=S)Nc2ccc(OC(F)(F)F)cc2)cc1	i	i	-3	7*	i	0	0.55	i	i
OCCNc1c2ccccc2nc2c(F)c(F)c(F)c(F)c12	i	i	-14	6*	i	84*	0.37*	105%*	101%*
CN(C)CCNC(=O)c1ccc(Sc2ccc(Br)cc2)c([N+](=O)[O-])c1	i	i	-20	15*	i	0	0.5	i	i
CN1C2CCC1/C(=C/c1cccn1C)C(=O)/C2=C\c1cccn1C	i	i	-46	17*	i	+	0.14*	i	i
O=C(Cn1nnc2ccccc21)OCC(=O)c1ccc(Cl)cc1	i	i	-12	7*	/	0	0.48	i	42%*
Cc1cccc2[nH]c3c(N4CC=C(c5ccc(F)cc5)CC4)ncnc3c12	i	i	-14	14*	i	162*	0.33*	134%*	+
O=C(O)CN1C(=O)Nc2ccc(Br)cc2C1c1ccccc1 (stereo not given)	i	i	-7	i	i	/	/	/	/
Cc1ccsc1CNCc1cc(Cl)ccc1O	/	/	/	/	i	/	/	/	/
O=C(NCc1ccccc1)C1=C[C@@H](c2coc3ccccc3c2=O)C[C@@H](OCc2ccc(CO)cc2)O1	i	i	-10	i	i	/	/	/	/
Cc1ccc(NC(=O)NNC(=O)c2cc3ccccc3cc2O)c(C)c1	i	i	0	i	i	/	/	/	/
CCOC(=O)C(=O)Nc1nc(-c2ccccc2)c(-c2ccccc2)o1	i	i	-5	i	i	/	/	/	/
Clc1ccc(Cl)c2sc(N3CCOCC3)nc12	i	i	0	8*	i	26*	0.47	i	i
COc1ccc(C2CC(=O)Oc3cc(C)c(Cl)cc32)cc1 (stereo not given)	/	/	/	/	i	/	/	/	/
